# Experiments:
# Plasmodium falciparum = assay: Antiplasmodial activity against Plasmodium falciparum 3D7 infected in human erythrocytes assessed as parasite growth inhibition after 72 hrs by SYBR Green I dye based fluorescence assay; assay type: functional, organism-based; settings: 3D7, 72 h
# How it was run: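 P. falciparum 3D7, sorbitol-synchronized, in O+ human erythrocytes at 5% hematocrit and 0.5% parasitemia. Medium: RPMI 1640 with 2% human serum, 0.5% Albumax II and 0.2% NaHCO3, at 37 °C in 5% CO2. Triplicate serial dilutions, 0.001% final DMSO, 80 nM chloroquine as positive control, 72 h. SYBR Green I lysis for 1 h in the dark (ex 485/em 530 nm). IC50 by nonlinear regression of counts against log concentration.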
# [1] = Cytotoxicity against rat L6 cells after 72 hrs by alamar blue assay; assay type: cell-based
# How it was run: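 Rat L6 skeletal myoblasts plated at 50,000 cells/well in RPMI 1640 with L-glutamine and 10% FBS, left to adhere 3 h, then exposed to serial dilutions for 72 h. Alamar Blue added for 2 h at 37 °C, fluorescence read at ex 536/em 588 nm. TC50 taken as the concentration halving fluorescence relative to inhibitor-free wells.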
# [2] = Selectivity index, ratio of CC50 for rat L6 cells to IC50 for Plasmodium falciparum 3D7; assay type: functional
Compound,IC50 (Plasmodium falciparum),CC50 at 72 h [1],Ratio CC50/IC50 [2]
CN(c1ccc(Cl)cc1)c1cc[n+](Cc2ccc(CCc3ccc(C[n+]4ccc(N5CCCC5)cc4)cc3)cc2)cc1,0.031 µM,–,–
c1ccc(CSc2ncnc3c2ncn3Cc2ccc(CCc3ccc(C[n+]4ccc(N5CCCC5)cc4)cc3)cc2)cc1,0.149 µM,–,–
c1ccc(CSc2ncnc3c2ncn3Cc2ccc(C[n+]3ccc(N4CCCC4)cc3)cc2)cc1,0.411 µM,–,–
CN(C)c1cc[n+](Cc2ccc(C[n+]3ccc(N4CCCC4)cc3)cc2)cc1,0.094 µM,–,–
CN(C)c1cc[n+](Cc2ccc(CCCCc3ccc(Cn4cnc5c(SCc6ccccc6)ncnc54)cc3)cc2)cc1,0.5 µM,–,–
CN(C)c1cc[n+](Cc2ccc(CCc3ccc(C[n+]4ccc(N(C)c5ccc(Cl)cc5)cc4)cc3)cc2)cc1.[Br-].[Br-],0.005 µM,0.1 mg/L,28.6
CN(C)c1cc[n+](Cc2ccc(CCCCc3ccc(Cn4cnc5c(N)ncnc54)cc3)cc2)cc1,0.162 µM,–,–
c1ccc(CSc2ncnc3c2ncn3Cc2ccc(-c3ccc(C[n+]4ccc(N5CCCC5)cc4)cc3)cc2)cc1,0.119 µM,–,–
CN(C)c1cc[n+](Cc2ccc(-c3ccc(Cn4cnc5c(SCc6ccccc6)ncnc54)cc3)cc2)cc1,3.22 µM,–,–
CN(C)c1cc[n+](Cc2ccc(-c3ccc(C[n+]4ccc(N(C)c5ccc(Cl)cc5)cc4)cc3)cc2)cc1.[Br-].[Br-],0.007 µM,0.122 mg/L,24.4
CN(C)c1cc[n+](Cc2ccc(C[n+]3ccc(N(C)c4ccc(Cl)cc4)cc3)cc2)cc1,0.066 µM,–,–
CN(C)c1cc[n+](Cc2ccc(CCc3ccc(Cn4cnc5c(N)ncnc54)cc3)cc2)cc1,0.191 µM,–,–
CN(C)c1cc[n+](Cc2ccc(CCCCc3ccc(Cn4cnc(N)c5ncnc4-5)cc3)cc2)cc1,0.93 µM,–,–
Nc1ncnc2c1ncn2Cc1ccc(CCCCc2ccc(C[n+]3ccc(N4CCCC4)cc3)cc2)cc1,0.46 µM,–,–
Nc1ncn(Cc2ccc(CCCCc3ccc(C[n+]4ccc(N5CCCC5)cc4)cc3)cc2)c2ncnc1-2,0.084 µM,–,–
CN(c1ccc(Cl)cc1)c1cc[n+](Cc2ccc(-c3ccc(C[n+]4ccc(N5CCCC5)cc4)cc3)cc2)cc1,0.038 µM,–,–
CN(C)c1cc[n+](Cc2ccc(Cn3cnc4c(SCc5ccccc5)ncnc43)cc2)cc1,0.122 µM,–,–

Compound,IC50 (Plasmodium falciparum),CC50 at 72 h [1],Ratio CC50/IC50 [2]
CN(c1ccc(Cl)cc1)c1cc[n+](Cc2ccc(C[n+]3ccc(N4CCCC4)cc3)cc2)cc1,0.092 µM,–,–
Nc1ncn(Cc2ccc(CCc3ccc(C[n+]4ccc(N5CCCC5)cc4)cc3)cc2)c2ncnc1-2,0.21 µM,–,–
CN(C)c1cc[n+](Cc2ccc(CCCCc3ccc(C[n+]4ccc(N(C)c5ccc(Cl)cc5)cc4)cc3)cc2)cc1,0.045 µM,–,–
CN(C)c1cc[n+](Cc2ccc(Cn3cnc(N)c4ncnc3-4)cc2)cc1,> 22.7 µM,–,–
CN(C)c1cc[n+](Cc2ccc(-c3ccc(Cn4cnc(N)c5ncnc4-5)cc3)cc2)cc1,0.949 µM,–,–
CN(C)c1cc[n+](Cc2ccc(-c3ccc(Cn4cnc5c(N)ncnc54)cc3)cc2)cc1,4.84 µM,–,–
Nc1ncnc2c1ncn2Cc1ccc(-c2ccc(C[n+]3ccc(N4CCCC4)cc3)cc2)cc1,0.191 µM,–,–
CN(C)c1cc[n+](Cc2ccc(CCCCc3ccc(C[n+]4ccc(N5CCCC5)cc4)cc3)cc2)cc1.[Br-].[Br-],0.002 µM,0.012 mg/L,8.6
CN(c1ccc(Cl)cc1)c1cc[n+](Cc2ccc(CCCCc3ccc(C[n+]4ccc(N5CCCC5)cc4)cc3)cc2)cc1,0.037 µM,–,–
CN(C)c1cc[n+](Cc2ccc(-c3ccc(C[n+]4ccc(N5CCCC5)cc4)cc3)cc2)cc1.[Br-].[Br-],0.003 µM,5.1 mg/L,3187.5
Nc1ncnc2c1ncn2Cc1ccc(C[n+]2ccc(N3CCCC3)cc2)cc1,6.43 µM,–,–
Nc1ncnc2c1ncn2Cc1ccc(CCc2ccc(C[n+]3ccc(N4CCCC4)cc3)cc2)cc1,0.093 µM,–,–
CN(C)c1cc[n+](Cc2ccc(CCc3ccc(Cn4cnc5c(SCc6ccccc6)ncnc54)cc3)cc2)cc1,0.092 µM,–,–
CN(C)c1cc[n+](Cc2ccc(CCc3ccc(C[n+]4ccc(N5CCCC5)cc4)cc3)cc2)cc1.[Br-].[Br-],0.003 µM,0.123 mg/L,58.6
c1ccc(CSc2ncnc3c2ncn3Cc2ccc(CCCCc3ccc(C[n+]4ccc(N5CCCC5)cc4)cc3)cc2)cc1,0.054 µM,–,–
CN(C)c1cc[n+](Cc2ccc(Cn3cnc4c(N)ncnc43)cc2)cc1,14.3 µM,–,–
